In ChEMBL document CHEMBL1212735, “Metronidazole resistance in Prevotella spp. and description of a new nim gene in Prevotella baroniae” (2010):
In brackets after ≈: the same amount, converted by molar mass.

Key:
Format in all cases: functional
Prevotella bivia [1] = test: Antimicrobial activity against slow growing colonies of Prevotella bivia LBN 333 deficient in nim gene assessed as inhibition of growth at 48 hrs by agar dilution method; settings: LBN 333, 48 h
Method in brief: (§1)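 Slowly growing colonies inside the Etest inhibition zone, seen after prolonged incubation (an additional 72 h after the 48 h reading), were subcultured without antibiotic. They were then retested for metronidazole MIC by agar dilution on supplemented brucella blood agar under anaerobic conditions.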

Prevotella bivia [2] = test: Antimicrobial activity against slow growing colonies of Prevotella bivia LBN 445 deficient in nim gene assessed as inhibition of growth at 48 hrs by agar dilution method; settings: LBN 445, 48 h
Method in brief: (§2)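 Metronidazole MIC by agar dilution per CLSI M11-A7 on brucella agar with 5% sheep blood, hemin and vitamin K1. Plates incubated anaerobically at 35°C and read at 48 h, with a second reading after a further 72 h. B. fragilis ATCC 25285T and B. thetaiotaomicron ATCC 29741 served as controls. Done in duplicate; EUCAST breakpoints applied (S ≤4, R ≥8 μg/ml).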

Prevotella baroniae [3] = test: Antimicrobial activity against Prevotella baroniae DSM 16972T expressing nimI gene assessed as inhibition of growth after three consecutive subcultures on compound free medium by agar dilution method; settings: Segatella baroniae
Method in brief: (§3)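 Stability of induced resistance: metronidazole-selected isolates were subcultured three consecutive times on drug-free brucella blood agar (5% sheep blood, hemin, vitamin K1) under anaerobic conditions, then MIC was redetermined by CLSI agar dilution. Resistance was called stable if the MIC held within ±1 dilution. Duplicate experiments.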

Prevotella buccae = test: Antimicrobial activity against Prevotella buccae LBN 465 deficient in nimI gene assessed as inhibition of growth after three consecutive subcultures on compound free medium by agar dilution method; settings: Segatella buccae
Method in brief: (§4)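 Resistance induction: bacterial suspensions were plated on supplemented brucella blood agar with rising metronidazole concentrations. Colonies from the highest concentration were tested by agar dilution. MIC was then redetermined after three consecutive subcultures on drug-free agar. Resistance counted as stable if the MIC held within ±1 dilution. Anaerobic growth at 37°C. Duplicate experiments.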

Bacteroides fragilis = test: Antimicrobial activity against Bacteroides fragilis ATCC 25285T deficient in nimI gene assessed as inhibition of growth after three consecutive subcultures on compound free medium by agar dilution method; method in brief: as §4
Prevotella nanceiensis [4] = test: Antimicrobial activity against Prevotella nanceiensis LBP 66 deficient in nim gene assessed as inhibition of growth at 48 hrs by agar dilution method; settings: Hoylesella nanceiensis, LBP 66, 48 h
Method in brief: (§5)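 Metronidazole MIC by agar dilution (CLSI M11-A7) on brucella agar with 5% sheep blood, hemin and vitamin K1. Plates were read after 48 h at 35°C under anaerobic conditions. Susceptible was MIC ≤ 4 μg/ml and resistant MIC ≥ 8 μg/ml (EUCAST). B. fragilis ATCC 25285T and B. thetaiotaomicron ATCC 29741 were run as controls. Duplicate assays.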

Prevotella nanceiensis [5] = test: Antimicrobial activity against Prevotella nanceiensis LBN 293b deficient in nimI gene assessed as inhibition of growth after three consecutive subcultures on compound free medium by agar dilution method; settings: Hoylesella nanceiensis; method in brief: as §3
Prevotella bivia [6] = test: Antimicrobial activity against slow growing colonies of Prevotella bivia LBN 346 deficient in nim gene assessed as inhibition of growth at 48 hrs by agar dilution method; settings: LBN 346, 48 h; method in brief: as §1
Prevotella nanceiensis [7] = test: Antimicrobial activity against Prevotella nanceiensis LBN 293b deficient in nim gene assessed as inhibition of growth at 48 hrs by agar dilution method; settings: Hoylesella nanceiensis; method in brief: as §5
Prevotella bivia [8] = test: Antimicrobial activity against Prevotella bivia LBN 467 deficient in nim gene assessed as inhibition of growth at 48 hrs by agar dilution method; settings: LBN 467, 48 h; method in brief: as §5
Prevotella bivia [9] = test: Antimicrobial activity against Prevotella bivia LBN 467 deficient in nimI gene assessed as inhibition of growth after three consecutive subcultures on compound free medium by agar dilution method; method in brief: as §4
Prevotella bivia [10] = test: Antimicrobial activity against Prevotella bivia LBP 4 deficient in nim gene assessed as inhibition of growth at 48 hrs by agar dilution method; settings: LBP 4, 48 h; method in brief: as §5
Prevotella baroniae [11] = test: Antimicrobial activity against Prevotella baroniae LBP 9 expressing nim gene assessed as inhibition of growth at 48 hrs by agar dilution method; settings: Segatella baroniae, LBP 9, 48 h; method in brief: as §5
Prevotella baroniae [12] = test: Antimicrobial activity against Prevotella baroniae DSM 16972T expressing nimI gene assessed as inhibition of growth after several passages on plates containing increasing concentrations of compound by agar dilution method; settings: Segatella baroniae
Method in brief: (§6)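 Induction of metronidazole resistance: bacterial suspensions inoculated onto brucella blood agar (5% sheep blood, hemin, vitamin K1) containing metronidazole at increasing concentrations, grown anaerobically at 37°C. Colonies growing at the highest concentration were retested for MIC by CLSI agar dilution on the same agar. Duplicate experiments.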

Prevotella bivia [13] = test: Antimicrobial activity against Prevotella bivia LBN 365 deficient in nim gene assessed as inhibition of growth at 48 hrs by agar dilution method; settings: LBN 365, 48 h; method in brief: as §5
Prevotella bivia [14] = test: Antimicrobial activity against slow growing colonies of Prevotella bivia LBP 38 deficient in nim gene assessed as inhibition of growth at 48 hrs by agar dilution method; settings: LBP 38, 48 h; method in brief: as §2
Prevotella bivia [15] = test: Antimicrobial activity against Prevotella bivia LBN 336 deficient in nim gene assessed as inhibition of growth at 48 hrs by agar dilution method; settings: LBN 336, 48 h; method in brief: as §5
Prevotella bivia [16] = test: Antimicrobial activity against slow growing colonies of Prevotella bivia LBN 339 deficient in nim gene assessed as inhibition of growth at 48 hrs by agar dilution method; settings: LBN 339, 48 h; method in brief: as §1
Prevotella bivia [17] = test: Antimicrobial activity against Prevotella bivia LBP 78 deficient in nim gene assessed as inhibition of growth at 48 hrs by agar dilution method; settings: LBP 78, 48 h; method in brief: as §5
Prevotella bivia [18] = test: Antimicrobial activity against Prevotella bivia LBN 350 deficient in nim gene assessed as inhibition of growth at 48 hrs by agar dilution method; settings: LBN 350, 48 h; method in brief: as §5
Prevotella bivia [19] = test: Antimicrobial activity against slow growing colonies of Prevotella bivia LBP 69 deficient in nim gene assessed as inhibition of growth at 48 hrs by agar dilution method; settings: LBP 69, 48 h; method in brief: as §2
Prevotella nanceiensis [20] = test: Antimicrobial activity against Prevotella nanceiensis LBN 410 deficient in nim gene assessed as inhibition of growth at 48 hrs by agar dilution method; settings: Hoylesella nanceiensis, LBN 410, 48 h; method in brief: as §5
Prevotella baroniae [21] = test: Antimicrobial activity against Prevotella baroniae LBN 475 expressing nimI gene assessed as inhibition of growth after three consecutive subcultures on compound free medium by agar dilution method; settings: Segatella baroniae; method in brief: as §3
Prevotella baroniae [22] = test: Antimicrobial activity against Prevotella baroniae DSM 16972T expressing nim gene assessed as inhibition of growth at 48 hrs by agar dilution method; settings: Segatella baroniae; method in brief: as §5
Prevotella bivia [23] = test: Antimicrobial activity against slow growing colonies of Prevotella bivia LBP 51 deficient in nim gene assessed as inhibition of growth at 48 hrs by agar dilution method; settings: LBP 51, 48 h; method in brief: as §2
Prevotella baroniae [24] = test: Antimicrobial activity against Prevotella baroniae LBN 430 expressing nimI gene assessed as inhibition of growth after several passages on plates containing increasing concentrations of compound by agar dilution method; settings: Segatella baroniae; method in brief: as §6
Prevotella baroniae [25] = test: Antimicrobial activity against Prevotella baroniae LBN 475 expressing nimI gene assessed as inhibition of growth after several passages on plates containing increasing concentration of compound by agar dilution method; settings: Segatella baroniae; method in brief: as §6
Prevotella bivia [26] = test: Antimicrobial activity against slow growing colonies of Prevotella bivia LBN 343 deficient in nim gene assessed as inhibition of growth at 48 hrs by agar dilution method; settings: LBN 343, 48 h; method in brief: as §1

Cc1ncc([N+](=O)[O-])n1CCO [METRONIDAZOLE]
MIC (Prevotella bivia [1]): 32 µg/mL (≈ 187 µM)
MIC (Prevotella bivia [2]): 16 µg/mL (≈ 93.5 µM)
MIC (Prevotella baroniae [3]): 16 µg/mL (≈ 93.5 µM)
MIC (Prevotella buccae): 64 µg/mL (≈ 374 µM)
MIC (Bacteroides fragilis): 128 µg/mL (≈ 748 µM)
MIC (Prevotella nanceiensis [4]): 2 µg/mL (≈ 11.7 µM)
MIC (Prevotella nanceiensis [5]): 256 µg/mL (≈ 1500 µM)
MIC (Prevotella bivia [6]): 16 µg/mL (≈ 93.5 µM)
MIC (Prevotella nanceiensis [7]): 2 µg/mL (≈ 11.7 µM)
MIC (Prevotella bivia [8]): 16 µg/mL (≈ 93.5 µM)
MIC (Prevotella bivia [9]): > 256 µg/mL
MIC (Prevotella bivia [10]): 2 µg/mL (≈ 11.7 µM)
MIC (Prevotella baroniae [11]): 2 µg/mL (≈ 11.7 µM)
MIC (Prevotella baroniae [12]): 16 µg/mL (≈ 93.5 µM)
MIC (Prevotella bivia [13]): 4 µg/mL (≈ 23.4 µM)
MIC (Prevotella bivia [14]): 8 µg/mL (≈ 46.7 µM)
MIC (Prevotella bivia [15]): 2 µg/mL (≈ 11.7 µM)
MIC (Prevotella bivia [16]): 16 µg/mL (≈ 93.5 µM)
MIC (Prevotella bivia [17]): 4 µg/mL (≈ 23.4 µM)
MIC (Prevotella bivia [18]): 2 µg/mL (≈ 11.7 µM)
MIC (Prevotella bivia [19]): 8 µg/mL (≈ 46.7 µM)
MIC (Prevotella nanceiensis [20]): 1 µg/mL (≈ 5.84 µM)
MIC (Prevotella baroniae [21]): 256 µg/mL (≈ 1500 µM)
MIC (Prevotella baroniae [22]): 2 µg/mL (≈ 11.7 µM)
MIC (Prevotella bivia [23]): 32 µg/mL (≈ 187 µM)
MIC (Prevotella baroniae [24]): 128 µg/mL (≈ 748 µM)
MIC (Prevotella baroniae [25]): 256 µg/mL (≈ 1500 µM)
MIC (Prevotella bivia [26]): 16 µg/mL (≈ 93.5 µM)
